Measured values: ChEMBL document CHEMBL3627646, “Synthesis and biological activity of amino acid derivatives of avarone and its model compound” (Bioorg Med Chem, 2015)
≈ marks a conversion by molar mass, not a printed value. Calls of active or inactive are those of the source. The calls are words filed in the database; no cut-off is given here.

How the values were obtained:
[1] = tested on: HeLa; experiment: Cytotoxicity against human HeLa cells assessed as cell survival after 72 hrs by MTT assay; assay type: functional, cell-based
Method in brief: (§1)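 Cells seeded (HeLa 2000, MDA-MB-453 3000, others 5000 per well), treated 24 h later (K562 after 2 h). Five double-diluted final concentrations, 200–12.5 μM, from 10 mM DMSO stocks, in RPMI-1640 with 10% FBS, pH 7.2, 72 h. MTT 4 h at 37 °C, SDS added, A570 read next day. Survival relative to medium control; IC50 from survival curves; triplicate; cisplatin positive control.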

[2] = tested on: A549; experiment: Cytotoxicity against human A549 cells assessed as cell survival after 72 hrs by MTT assay; assay type: functional, cell-based; details: A549, 72 h; method in brief: as §1
[3] = Cytotoxicity against human Fem-X cells assessed as cell survival after 72 hrs by MTT assay; assay type: functional, cell-based; method in brief: as §1
[4] = tested on: K562; experiment: Cytotoxicity against human K562 cells assessed as cell survival after 72 hrs by MTT assay; assay type: functional, cell-based; details: K562, 72 h; method in brief: as §1
[5] = tested on: MDA-MB-453; experiment: Cytotoxicity against human MDA-MB-453 cells assessed as cell survival after 72 hrs by MTT assay; assay type: functional, cell-based; details: MDA-MB-453, 72 h; method in brief: as §1
[6] = tested on: MRC5; experiment: Cytotoxicity against human MRC5 cells assessed as cell survival after 72 hrs by MTT assay; assay type: cell-based; details: MRC5, 72 h; method in brief: as §1
[7] = tested on: HeLa; experiment: Cell cycle arrest in human HeLa cells assessed as accumulation at G2/M phase at IC50 after 24 hrs using propidium iodide staining by cytofluorometric analysis; assay type: functional, cell-based
Method in brief: (§2)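 Trypsinized, fixed in ice-cold 70% ethanol then held at −20 °C at least one week. Treated with RNase 100 µg/mL at 37 °C 30 min, stained with PI 40 µg/mL at least 30 min. Flow cytometry on ≥10,000 cells.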

[8] = tested on: HeLa; experiment: Cell cycle arrest in human HeLa cells assessed as accumulation at G2/M phase at 2 time IC50 after 24 hrs using propidium iodide staining by cytofluorometric analysis; assay type: functional, cell-based; method in brief: as §2
[9] = tested on: HeLa; experiment: Induction of apoptosis in human HeLa cells assessed as accumulation at sub-G1 phase after 24 hrs in presence of caspase-3 inhibitor Z-DEVD-FMK using propidium iodide staining by flow cytometric analysis; assay type: functional, cell-based
[10] = tested on: HeLa; experiment: Induction of apoptosis in human HeLa cells assessed as accumulation at sub-G1 phase after 24 hrs in presence of caspase-8 inhibitor Z-IETD-FMK using propidium iodide staining by flow cytometric analysis; assay type: functional, cell-based
[11] = tested on: HeLa; experiment: Induction of apoptosis in human HeLa cells assessed as accumulation at sub-G1 phase after 24 hrs in presence of caspase-9 inhibitor Z-LEHD-FMK using propidium iodide staining by flow cytometric analysis; assay type: functional, cell-based
[12] = tested on: HeLa; experiment: Induction of apoptosis in human HeLa cells assessed as accumulation at sub-G1 phase after 24 hrs using propidium iodide staining by flow cytometric analysis; assay type: functional, cell-based
[13] = tested on: Staphylococcus aureus; experiment: Antibacterial activity against Staphylococcus aureus ATCC 6538 after 24 hrs by microbroth double dilution method; assay type: functional; details: ATCC 6538, 24 h
Method in brief: (§3)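 Microbroth double dilution in Mueller Hinton broth; compound stock 10 mg/mL in DMSO serially halved across rows. Wells inoculated with 10 μL culture at 10^6 cells/mL, incubated 37 °C for 24 h. Amikacin row as positive control, DMSO row as negative control. MIC taken as lowest concentration inhibiting bacterial growth.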

[14] = tested on: Kocuria rhizophila; experiment: Antibacterial activity against Kocuria rhizophila ATCC 9341 after 24 hrs by microbroth double dilution method; assay type: functional; details: ATCC 9341, 24 h; method in brief: as §3
[15] = tested on: Bacillus subtilis; experiment: Antibacterial activity against Bacillus subtilis ATCC 6633 after 24 hrs by microbroth double dilution method; assay type: functional; details: ATCC 6633, 24 h; method in brief: as §3
[16] = tested on: Micrococcus luteus; experiment: Antibacterial activity against Micrococcus luteus ATCC 4698 after 24 hrs by microbroth double dilution method; assay type: functional; details: ATCC 4698, 24 h; method in brief: as §3
[17] = tested on: Micrococcus flavus; experiment: Antibacterial activity against Micrococcus flavus ATCC 10240 after 24 hrs by microbroth double dilution method; assay type: functional; details: ATCC 10240, 24 h; method in brief: as §3
[18] = tested on: Clostridium sporogenes; experiment: Antibacterial activity against Clostridium sporogenes ATCC 19404 after 24 hrs by microbroth double dilution method; assay type: functional; details: ATCC 19404, 24 h; method in brief: as §3
[19] = tested on: Escherichia coli; experiment: Antibacterial activity against Escherichia coli ATCC 25922 after 24 hrs by microbroth double dilution method; assay type: functional; details: ATCC 25922, 24 h; method in brief: as §3
[20] = tested on: Proteus hauseri; experiment: Antibacterial activity against Proteus hauseri ATCC 13315 after 24 hrs by microbroth double dilution method; assay type: functional; details: ATCC 13315, 24 h; method in brief: as §3
[21] = tested on: Salmonella enterica; experiment: Antibacterial activity against Salmonella enterica ATCC 13076 after 24 hrs by microbroth double dilution method; assay type: functional; details: ATCC 13076, 24 h; method in brief: as §3
[22] = tested on: Pseudomonas aeruginosa; experiment: Antibacterial activity against Pseudomonas aeruginosa ATCC 9027 after 24 hrs by microbroth double dilution method; assay type: functional; details: ATCC 9027, 24 h; method in brief: as §3
[23] = tested on: Candida albicans; experiment: Antifungal activity against Candida albicans ATCC 10231 after 24 hrs by microbroth double dilution method; assay type: functional; details: ATCC 10231, 24 h
[24] = tested on: Saccharomyces cerevisiae; experiment: Antifungal activity against Saccharomyces cerevisiae ATCC 9763 after 24 hrs by microbroth double dilution method; assay type: functional; details: ATCC 9763, 24 h
[25] = tested on: Aspergillus brasiliensis; experiment: Antifungal activity against Aspergillus brasiliensis ATCC 16404 after 24 hrs by microbroth double dilution method; assay type: functional; details: ATCC 16404, 24 h
[26] = tested on: Artemia salina; experiment: Cytotoxicity in Brine shrimp assessed as nauplii mortality after 24 hrs; assay type: organism-based; details: in vivo
Method in brief: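 Artemia salina eggs hatched in aerated tap water with dried yeast at 18–20 °C under illumination for 48 h, and freshly hatched nauplii were used. Compounds in DMSO (0.01–1 mg) were added to 950 µL artificial seawater containing 10–20 nauplii, with 5% final DMSO. After 24 h under illumination at room temperature, dead and surviving nauplii were counted and statistically analysed.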

SMILES	IC50 [1] [µM]	IC50 [2] [µM]	IC50 [3] [µM]	IC50 [4] [µM]	IC50 [5] [µM]	IC50 [6] [µM]	MIC [13] [µM]	MIC [14] [µM]	MIC [15] [µM]	MIC [16] [µM]	MIC [17] [µM]	MIC [18] [µM]	MIC [19] [µM]	MIC [20] [µM]	MIC [21] [µM]	MIC [22] [µM]	MIC [23] [µM]	MIC [24] [µM]	MIC [25] [µM]	LC50 [26] [ppm]	also measured
CC1=CCC[C@H]2[C@](C)(CC3=CC(=O)C=C(NCCC(=O)O)C3=O)[C@@H](C)CC[C@]12C	8.87	26.9	20.2	15.5	3.31	80.8	24.5 (≈ 9.8 µg/mL)	393 (≈ 157 µg/mL)	393 (≈ 157 µg/mL)	48.8 (≈ 19.5 µg/mL)	783 (≈ 313 µg/mL)	393 (≈ 157 µg/mL)	48.8 (≈ 19.5 µg/mL)	393 (≈ 157 µg/mL)	783 (≈ 313 µg/mL)	783 (≈ 313 µg/mL)	195 (≈ 77.9 µg/mL)	12.2 (≈ 4.89 µg/mL)	782 (≈ 313 µg/mL)	84.3	Activity [7]: Active; Activity [8]: Active; Activity [9]: inactive; Activity [10]: inactive; Activity [11]: inactive; Activity [12]: Active
CC(C)(C)C1=CC(=O)C=C(NCCC(=O)O)C1=O	47.1	171	28.4	67	94.1	> 200	625 (≈ 157 µg/mL)	2490 (≈ 625 µg/mL)	2490 (≈ 625 µg/mL)	1250 (≈ 313 µg/mL)	2490 (≈ 625 µg/mL)	1250 (≈ 313 µg/mL)	1250 (≈ 313 µg/mL)	2490 (≈ 625 µg/mL)	2490 (≈ 625 µg/mL)	2490 (≈ 625 µg/mL)	626 (≈ 157 µg/mL)	311 (≈ 78.1 µg/mL)	2490 (≈ 626 µg/mL)	833.2	
